Data set [1] addresses T1, NAD-dependent protein deacetylase sirtuin-1 (Homo sapiens) (UniProt Q96EB6).
T1 sequence (whole entry): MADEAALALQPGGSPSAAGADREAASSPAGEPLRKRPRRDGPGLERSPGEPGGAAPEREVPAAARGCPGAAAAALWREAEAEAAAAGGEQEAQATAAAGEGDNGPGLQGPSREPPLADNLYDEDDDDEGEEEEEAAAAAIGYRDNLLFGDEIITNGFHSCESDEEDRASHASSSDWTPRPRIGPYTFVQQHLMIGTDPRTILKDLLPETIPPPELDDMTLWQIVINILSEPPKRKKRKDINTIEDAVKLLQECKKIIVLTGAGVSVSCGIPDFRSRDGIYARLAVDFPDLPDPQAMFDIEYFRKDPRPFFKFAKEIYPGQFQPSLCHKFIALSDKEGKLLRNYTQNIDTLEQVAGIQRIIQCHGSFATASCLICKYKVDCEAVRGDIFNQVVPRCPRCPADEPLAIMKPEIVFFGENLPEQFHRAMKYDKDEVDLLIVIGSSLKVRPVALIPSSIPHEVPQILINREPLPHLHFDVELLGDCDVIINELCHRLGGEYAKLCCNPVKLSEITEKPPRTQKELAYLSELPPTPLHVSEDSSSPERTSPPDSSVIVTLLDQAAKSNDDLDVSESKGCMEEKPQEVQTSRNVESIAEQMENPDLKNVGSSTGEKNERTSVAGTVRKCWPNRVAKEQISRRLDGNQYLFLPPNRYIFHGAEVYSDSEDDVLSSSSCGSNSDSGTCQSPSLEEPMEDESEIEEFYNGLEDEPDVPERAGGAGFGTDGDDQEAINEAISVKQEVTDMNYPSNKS
The data set is described as follows: Activation of human SIRT1 expressed in Escherichia coli BL21Start assessed as concentration required to increase 50% enzyme activity by mass spectrometry assay. Put shortly: (§1)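 Truncated SIRT1 was expressed in E. coli BL21Start (DE3) and purified on Ni2+ chelate. Reaction: 10 nM enzyme, 0.5 µM biotinylated, fluorophore-tagged p53-derived 20-mer acetyl-lysine peptide and 120 µM NAD+, in 50 mM Tris-acetate pH 8 with NaCl, KCl, MgCl2, 5 mM DTT and 0.05% BSA; DMSO vehicle; 25 min at 25 °C. Stopped with formic acid/nicotinamide; acetylated versus deacetylated peptide read by mass spectrometry. EC1.5 is the concentration raising activity by 50%, the mean of three titration curves.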

Data set [2] concerns the target T1, NAD-dependent protein deacetylase sirtuin-1 (Homo sapiens). Kind of data set: Activation of human SIRT1 expressed in Escherichia coli BL21Start assessed as maximum activation of enzyme activity by mass spectrometry assay. In a few lines:
as §1

Data set [3] is described as follows: Solubility in water. It is filed as physicochemical.
A short description of data set [4]: Metabolic stability in mouse microsomes assessed as half life. Type of data set: ADME, Microsome.
The nature of data set [5]: Metabolic stability in human microsomes assessed as half life. Type of data set: ADME, Microsome.
Data set [6] is described as follows: Solubility in buffer at pH 7.4 by HPLC method. It is filed as physicochemical. Put shortly: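 Kinetic solubility was measured in pH 7.4 buffer by HPLC.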
Data set [7] in a line: Oral bioavailability in C57BL/6 mouse at 100 mg/kg. The following applies: in vivo. Type of data set: ADME, organism-based. In a few lines: (§2)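 Male C57BL/6 mice (18-22 g; 3 per dose group per time point), given 100 mg/kg po as the hydrochloride salt in 2% HPMC + 0.2% DOSS, or 10 mg/kg iv by tail vein in 10% ethanol/40% polyethylene glycol/50% H2O. Plasma was taken at 5, 30, 120 and 360 min after dosing and drug levels were measured.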

A short description of data set [8]: Cmax in C57BL/6 mouse at 100 mg/kg, po or 10 mg/kg, iv. It is filed as ADME, organism-based. The following applies: in vivo. Put shortly: as §2
Data set [9] is described as follows: Terminal half life in C57BL/6 mouse at 100 mg/kg, po or 10 mg/kg, iv. The following applies: in vivo, read-out: beta t1/2 (converted). Type of data set: ADME, organism-based. In a few lines:
as §2

Data set [10] can be described thus: AUC in C57BL/6 mouse at 100 mg/kg, po or 10 mg/kg, iv. The following applies: plasma. Type of data set: ADME, organism-based. Put shortly:
as §2

The source of these data is ChEMBL document CHEMBL1140923, “Discovery of imidazo[1,2-b]thiazole derivatives as novel SIRT1 activators” (J Med Chem, 2009).

For the molecule `O=C(Nc1ccccc1-c1cn2c(CN3CCNCC3)csc2n1)c1cc2ccccc2s1`, the Activity in data set [1] came out at 24 µM; in [2], 253%.
As to `O=C(Nc1ccccc1-c1cn2c(CN3CCNCC3)csc2n1)c1ccccc1`, the Activity in data set [1] worked out at 25 µM; in data set [2] it was 322%.
For `O=C(Nc1ccccc1-c1cn2c(CN3CCNCC3)csc2n1)c1cccc(OC(F)(F)F)c1` the same measures were 0.9 µM and 665%.
For `COc1cc(C(=O)Nc2cccc(-c3cn4ccsc4n3)c2)cc(OC)c1OC` the same measures were 7.5 µM and 380%.
As to `O=C(Nc1ccccc1-c1cn2c(CN3CCNCC3)csc2n1)c1cnccn1`, the Activity in data set [1] is 1.7 µM; in [2], 270%.
For `O=C(Nc1ccccc1-c1cn2c(CN3CCNCC3)csc2n1)c1cccc(SC(F)F)c1` the same measures were 0.51 µM and 808%.
For `COc1cc(C(=O)Nc2ccccc2-c2cn3cc(CN(C)C)sc3n2)cc(OC)c1OC` the same measures were 4.8 µM and 295%.
As for `O=C(Nc1ccccc1-c1cn2c(CN3CCNCC3)csc2n1)c1ccc2c(c1)OCO2`, the results for the Activity in data set [1] and in data set [2] were 4.9 µM and 332%, respectively.
The term solubility denotes the dissolved amount per volume that the medium holds. Low values mean little dissolved substance, high ones much dissolved substance. As to `COc1cc(C(=O)Nc2ccccc2-c2cn3ccsc3n2)cc(OC)c1OC`, the Activity in data set [1] came to 2.5 µM; in data set [2], 272%. Further, in [3], the solubility is under 100 µg/mL. In addition, the half-life in [4] came to 5 min; in data set [5], 10 min.
As for `COc1cc(C(=O)Nc2ccccc2-c2cn3c(CN(C)C)csc3n2)cc(OC)c1OC`, the Activity in data set [1] worked out at 1.9 µM; in data set [2] it was 270%.
For `COc1cc(C(=O)Nc2ccccc2-c2cn3cc(CN4CCNCC4)sc3n2)cc(OC)c1OC` the same measures were 3.2 µM and 257%.
In the same order, the values of `O=C(Nc1ccccc1-c1cn2c(CN3CCNCC3)csc2n1)c1ccc2ccccc2n1` are 0.99 µM and 440%.
For `O=C(Nc1ccccc1-c1cn2c(CN3CCNCC3)csc2n1)c1cccc2cccnc12` the same measures were 45 µM and 208%.
In the case of `COc1ccc(C(=O)Nc2ccccc2-c2cn3c(CN4CCNCC4)csc3n2)c(OC)c1`, the Activity turned out to be 31 µM in data set [1] and 197% in [2].
For `O=C(Nc1ccccc1-c1cn2c(CN3CCNCC3)csc2n1)c1cc2ccccc2o1` the same measures were 0.61 µM and 381%.
In the same order, the values of `COc1cc(F)cc(C(=O)Nc2ccccc2-c2cn3c(CN4CCNCC4)csc3n2)c1` are 2.1 µM and 662%.
Broadly, the bioavailability is dose-corrected exposure relative to a reference, in per cent. A high value points to much systemic uptake. Broadly, the Cmax is the highest concentration seen after dosing. What is called AUC is concentration integrated over time. For `COc1cc(C(=O)Nc2ccccc2-c2cn3c(CN4CCNCC4)csc3n2)cc(OC)c1OC`, the Activity in data set [1] turned out to be 1.8 µM; in data set [2], 271%. Also, the figures for the solubility in data set [3] and in data set [6] were over 10000 µg/mL and over 100 µM, respectively. The half-life is over 300 min in data set [4], 112 min in [5] and 360 min in data set [9]. This molecule gave a bioavailability in data set [7] of 40%. The molecule further gave a Cmax in [8] of 14 µM. Moreover, the AUC in data set [10] is 45000 ng·h/mL.
Turning to `COc1ccc(C(=O)Nc2ccccc2-c2cn3c(CN4CCNCC4)csc3n2)cc1F`, the Activity in data set [1] amounted to 6.2 µM; in data set [2] it was 619%.
For `O=C(Nc1ccccc1-c1cn2c(CN3CCNCC3)csc2n1)c1ccc2occc2c1` the same measures were 6.9 µM and 380%.
In the case of `Oc1ccc(/C=C/c2cc(O)cc(O)c2)cc1`, the Activity worked out at 48 µM in data set [1] and 250% in [2].
In the same order, the values of `O=C(Cc1ccccc1)Nc1ccccc1-c1cn2c(CN3CCNCC3)csc2n1` are 14 µM and 130%.
For the molecule `O=C(Nc1ccccc1-c1cn2c(CN3CCNCC3)csc2n1)c1cnc2ccccc2c1`, the Activity in data set [1] came out at 0.68 µM; in data set [2], 301%.
In the same order, the values of `O=C(Nc1ccccc1-c1cn2c(CN3CCNCC3)csc2n1)C1CCCC1` are 130 µM and 383%.
`COc1ccc(C(=O)Nc2ccccc2-c2cn3c(CN4CCNCC4)csc3n2)cc1OC`: the figures for the Activity in data set [1] and in data set [2] were 4.5 µM and 406%, respectively.
Take `COc1cc(C(=O)Nc2cccc(-c3nc4ncccc4o3)c2)cc(OC)c1OC`: the Activity in data set [1] is 11 µM; in [2], 388%.
In the same order, the values of `COc1cccc(C(=O)Nc2ccccc2-c2cn3c(CN4CCNCC4)csc3n2)c1` are 3.7 µM and 928%.
